Experimental data as given in ChEMBL document CHEMBL4715791, “Enhancing Therapeutic Efficacy of Cisplatin by Blocking DNA Damage Repair” (ACS Med Chem Lett, 2016).
The source made the active and inactive calls. No cut-off for these calls is given here.

Experiments:
HeLa [1] = experiment: Synergistic anticancer activity against human HeLa cells assessed as combination index at cisplatin to compound ratio of 1:1 measured after 24 to 72 hrs by MTT based Chou-Talalay method; type: functional; details: time 24-72 hrs
How it was run: (§1)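 Cisplatin and compound given together at fixed molar ratios. Viability read by MTT. Combination index computed at 50% inhibition (CI50); below 1 = synergism, 1 = additivity, above 1 = antagonism. Tested at 24, 48 and 72 h incubation.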

A549 [2] = experiment: Potentiation of cisplatin-induced cell cycle arrest in human A549 cells assessed as accumulation at G1 phase at 32.7 uM measured after 24 hrs in presence of cisplatin by propidium iodide/RNase staining based flow cytometry (reference value: 42.35%); type: functional
HeLa [3] = experiment: Potentiation of cisplatin-induced apoptosis in human HeLa cells assessed as late apoptotic cells at 6.8 uM measured after 24 hrs in presence of cisplatin by annexinV-FITC/propidium iodide staining based flow cytometry (reference value: 54%); type: functional
HeLa [4] = experiment: Potentiation of cisplatin-induced apoptosis in human HeLa cells assessed as early apoptotic cells at 6.8 uM measured after 24 hrs in presence of cisplatin by annexinV-FITC/propidium iodide staining based flow cytometry (reference value: 4.8%); type: functional
[5] = Potentiation of cisplatin-induced antitumor activity against mouse U14 cells implanted in Kunming mouse assessed as tumor volume at 1.5 mg/kg, ip administered on day 2, 5, 8 cotreated with cisplatin at 5 mg/kg, ip on day 1, 4, 7 and measured at day 10 by caliper method (reference value: 178 +/- 33 mm3); type: functional; details: time 10 day
How it was run: (§2)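 KM mice bearing subcutaneous U14 mouse cervical cancer xenografts. Groups received saline, cisplatin 5 mg/kg, compound 1.5 mg/kg, or both (1:1 molar ratio). Relative tumor volume followed over about 2 weeks.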

HeLa [6] = experiment: Inhibition of PP2A in human HeLa cells assessed as enzyme activity at 10 uM measured after 3 hrs by malachite green phosphatase assay relative to control; type: cell-based; parameters: scale not given: the % may be the effect or the level left
How it was run: (§3)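 PP2A activity measured in HeLa cells after 3 h exposure to compound, alone or combined with cisplatin. Activity expressed as % of untreated control.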

HeLa [7] = experiment: Inhibition of PP2A in human HeLa cells assessed as increase in phosphorylated ERK expression level at 2.5 uM measured after 24 hrs by Western blot analysis; type: cell-based
How it was run: (§4)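 HeLa cells exposed 24 h to cisplatin, compound or the combination. P-Akt and P-ERK read by Western blot.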

A549 [8] = experiment: Potentiation of cisplatin-induced apoptosis in human A549 cells at 32.7 uM measured after 24 hrs in presence of cisplatin by annexinV-FITC/propidium iodide staining based flow cytometry (reference value: 36.9%); type: functional
HeLa [9] = experiment: Inhibition of PP2A in human HeLa cells assessed as increase in phosphorylated ERK expression level at 2.5 uM measured after 24 hrs in presence of cisplatin by Hoechst staining based immunofluorescence assay; type: cell-based
HeLa [10] = experiment: Synergistic anticancer activity against human HeLa cells assessed as combination index at cisplatin to compound ratio of 1:0.5 measured after 24 hrs by MTT based Chou-Talalay method; type: functional; how it was run: as §1
HeLa [11] = experiment: Potentiation of cisplatin-induced cell cycle arrest in human HeLa cells assessed as accumulation at G2/M phase at 6.8 uM measured after 24 hrs in presence of cisplatin by propidium iodide/RNase staining based flow cytometry (reference value: 11.69 %); type: functional
HeLa [12] = experiment: Potentiation of cisplatin-induced cell cycle arrest in human HeLa cells assessed as accumulation at S phase at 6.8 uM measured after 24 hrs in presence of cisplatin by propidium iodide/RNase staining based flow cytometry (reference value: 27.18 %); type: functional
HeLa [13] = experiment: Potentiation of cisplatin-induced cell cycle arrest in human HeLa cells assessed as accumulation at G1 phase at 6.8 uM measured after 24 hrs in presence of cisplatin by propidium iodide/RNase staining based flow cytometry (reference value: 61.13 %); type: functional
U14 [14] = experiment: Antitumor activity against mouse U14 cells implanted in Kunming mouse assessed as tumor growth inhibition at 1.5 mg/kg, ip administered on day 2, 5, 8 measured after 1 week by caliper method; type: functional, organism-based; details: time 1.0 weeks; how it was run: as §2
U14 [15] = experiment: Antitumor activity against mouse U14 cells implanted in Kunming mouse assessed as tumor growth inhibition at 1.5 mg/kg, ip administered on day 2, 5, 8 measured after 2 weeks by caliper method; type: functional, organism-based; how it was run: as §2
HeLa [16] = experiment: Effect on total ERK level in human HeLa cells at 2.5 uM measured after 24 hrs in presence of cisplatin by Hoechst staining based immunofluorescence assay; type: functional, cell-based
HeLa [17] = experiment: Induction of cell cycle arrest in human HeLa cells assessed as accumulation at G1 phase at 6.8 uM measured after 24 hrs by propidium iodide/RNase staining based flow cytometry (reference value: 62.27 %); type: functional
HeLa [18] = experiment: Inhibition of PP2A in human HeLa cells assessed as increase in phosphorylated Akt expression level at 2.5 uM measured after 24 hrs in presence of cisplatin by Hoechst staining based immunofluorescence assay; type: cell-based
HeLa [19] = experiment: Inhibition of PP2A in human HeLa cells assessed as increase in phosphorylated AKT expression level at 2.5 uM measured after 24 hrs by Western blot analysis; type: cell-based; how it was run: as §4
HeLa [20] = experiment: Antagonistic anticancer activity against human HeLa cells assessed as combination index at cisplatin to compound ratio of 1:0.3 measured after 48 to 72 hrs by MTT based Chou-Talalay method; type: functional; details: time 48-72 hrs; how it was run: as §1
[21] = Toxicity in Kunming mouse implanted with mouse U14 cells assessed as change in body weight at 1.5 mg/kg, ip administered on day 2, 5, 8; type: organism-based; details: in vivo, 72 h, time 3 day
How it was run: (§5)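 U14-xenografted KM mice given saline, cisplatin 5 mg/kg, compound 1.5 mg/kg or both. Body weight monitored as a measure of systemic toxicity.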

A549 [22] = experiment: Potentiation of cisplatin-induced cell cycle arrest in human A549 cells assessed as accumulation at G2/M phase at 32.7 uM measured after 24 hrs in presence of cisplatin by propidium iodide/RNase staining based flow cytometry (reference value: 36.13 %); type: functional
HeLa [23] = experiment: Inhibition of PP2A in human HeLa cells assessed as increase in phosphorylated ERK expression level at 2.5 uM measured after 24 hrs by Hoechst staining based immunofluorescence assay; type: cell-based
HeLa [24] = experiment: Inhibition of PP2A in human HeLa cells assessed as enzyme activity at 10 uM measured after 3 hrs in presence of cisplatin by malachite green phosphatase assay relative to control; type: cell-based; parameters: scale not given: the % may be the effect or the level left; how it was run: as §3
A549 [25] = experiment: Induction of cell cycle arrest in human A549 cells assessed as accumulation at G2/M phase at 32.7 uM measured after 24 hrs by propidium iodide/RNase staining based flow cytometry (reference value: 11.7 %); type: functional
A549 [26] = experiment: Induction of cell cycle arrest in human A549 cells assessed as accumulation at S phase at 32.7 uM measured after 24 hrs by propidium iodide/RNase staining based flow cytometry (reference value: 27.5 %); type: functional
A549 [27] = experiment: Synergistic anticancer activity against human A549 cells assessed as combination index at cisplatin:compound ratio of 1:0.5 to 1:3 measured after 24 hrs in presence of cisplatin by MTT based Chou-Talalay method; type: functional; how it was run: as §1
HeLa [28] = experiment: Anticancer activity against human HeLa cells assessed as reduction in cell viability at 1 to 100 uM by MTT assay; type: functional, cell-based; details: dose 1-100 µM, time 24-72 hrs, TDE = time-dependent effect
HeLa [29] = experiment: Effect on total Akt expression in human HeLa cells at 2.5 uM measured after 24 hrs by Hoechst staining based immunofluorescence assay; type: functional, cell-based
HeLa [30] = experiment: Induction of cell cycle arrest in human HeLa cells assessed as accumulation at G2/M phase at 6.8 uM measured after 24 hrs by propidium iodide/RNase staining based flow cytometry (reference value: 10.52 %); type: functional
HeLa [31] = experiment: Effect on tubulin expression in human HeLa cells at 2.5 uM measured after 24 hrs by Hoechst staining based immunofluorescence assay; type: functional, cell-based
HeLa [32] = experiment: Induction of apoptosis in human HeLa cells assessed as early apoptotic cells at 6.8 uM measured after 24 hrs by annexinV-FITC/propidium iodide staining based flow cytometry relative to control; type: functional
HeLa [33] = experiment: Induction of apoptosis in human HeLa cells assessed as late apoptotic cells at 6.8 uM measured after 24 hrs by annexinV-FITC/propidium iodide staining based flow cytometry relative to control; type: functional
A549 [34] = experiment: Potentiation of cisplatin-induced cell cycle arrest in human A549 cells assessed as accumulation at S phase at 32.7 uM measured after 24 hrs in presence of cisplatin by propidium iodide/RNase staining based flow cytometry (reference value: 21.52 %); type: functional
HeLa [35] = experiment: Inhibition of PP2A in human HeLa cells assessed as increase in phosphorylated Akt expression level at 2.5 uM measured after 24 hrs by Hoechst staining based immunofluorescence assay; type: cell-based
HeLa [36] = experiment: Antagonistic anticancer activity against human HeLa cells assessed as combination index at cisplatin to compound ratio of 1:2 measured after 48 to 72 hrs by MTT based Chou-Talalay method; type: functional; details: time 48-72 hrs; how it was run: as §1
A549 [37] = experiment: Anticancer activity against human A549 cells assessed as reduction in cell viability measured after 24 to 72 hrs by MTT assay; type: functional, cell-based; details: time 24-72 hrs
How it was run: (§6)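 MTT viability assay in HeLa and A549 cells, with concentration- and time-dependent exposures.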

HeLa [38] = experiment: Anticancer activity against human HeLa cells assessed as reduction in cell viability measured after 24 to 72 hrs by MTT assay; type: functional, cell-based; details: dose 1-100 µM, time 24-72 hrs; how it was run: as §6
[39] = Toxicity in Kunming mouse implanted with mouse U14 cells assessed as reduction in body weight at 1.5 mg/kg, ip administered on day 2, 5, 8 cotreated with cisplatin at 5 mg/kg, ip on day 1, 4, 7 and measured after 2 weeks; type: organism-based; details: in vivo, 336 h; how it was run: as §5
HeLa [40] = experiment: Induction of cell cycle arrest in human HeLa cells assessed as accumulation at S phase at 6.8 uM measured after 24 hrs by propidium iodide/RNase staining based flow cytometry (reference value: 27.21 %); type: functional
HeLa [41] = experiment: Effect on total Akt expression in human HeLa cells at 2.5 uM measured after 24 hrs in presence of cisplatin by Hoechst staining based immunofluorescence assay; type: functional, cell-based
[42] = Toxicity in Kunming mouse implanted with mouse U14 cells assessed as reduction in body weight at 1.5 mg/kg, ip administered on day 2, 5, 8 cotreated with cisplatin at 5 mg/kg, ip on day 1, 4, 7 and measured after 1 week; type: organism-based; details: in vivo, 168 h, time 1 weeks; how it was run: as §5
HeLa [43] = experiment: Effect on tubulin expression in human HeLa cells at 2.5 uM measured after 24 hrs in presence of cisplatin by DAPI staining based immunofluorescence assay
A549 [44] = experiment: Induction of apoptosis in human A549 cells at 32.7 uM measured after 24 hrs by annexinV-FITC/propidium iodide staining based flow cytometry relative to control; type: functional
A549 [45] = experiment: Induction of cell cycle arrest in human A549 cells assessed as accumulation at G1 phase at 32.7 uM measured after 24 hrs by propidium iodide/RNase staining based flow cytometry (reference value: 60.8 %); type: functional
HeLa [46] = experiment: Effect on total ERK level in human HeLa cells at 2.5 uM measured after 24 hrs by Hoechst staining based immunofluorescence assay; type: functional, cell-based

For `CC(C)(C)OC(=O)N1CCN(C(=O)C2C3CCC(O3)C2C(=O)O)CC1` (stereo unspecified), the CI50 (HeLa [1]) was <1, the Activity (A549 [2]) was 38.95% and the Activity (HeLa [3]) was 64.1%. For the same compound, the Activity (HeLa [4]) was 6.4%, the Activity [5] was 97 mm3 and the Activity (HeLa [6]) was 78.5%. The inhibition (HeLa [7]) was “Active”, the Activity (A549 [8]) was 41.5% and the inhibition (HeLa [9]) was “Active”. For the same compound, the CI50 (HeLa [10]) was <1, the Activity (HeLa [11]) was 31.46% and the Activity (HeLa [12]) was 27.87%. The Activity (HeLa [13]) was 40.67%, the “growth inhibition (GI)” value (U14 [14]) was “inactive” and the “growth inhibition (GI)” value (U14 [15]) was “Active”. The Activity (HeLa [16]) was “inactive”, the Activity (HeLa [17]) was 42.51% and the inhibition (HeLa [18]) was “Active”. The inhibition (HeLa [19]) was “Active”, the CI50 (HeLa [20]) was >1 and the Activity [21] was “Toxic”. The Activity (A549 [22]) was 15.34%, the inhibition (HeLa [23]) was “Active” and the Activity (HeLa [24]) was 86%. The Activity (A549 [25]) was 11.32%, the Activity (A549 [26]) was 36.61% and the CI50 (A549 [27]) was <1. The Activity (HeLa [28]) was “Tde”, the Activity (HeLa [29]) was “inactive” and the Activity (HeLa [30]) was 23.28%. For the same compound, the Activity (HeLa [31]) was “inactive”, the Activity (HeLa [32]) was 5.4% and the Activity (HeLa [33]) was 21.8%. For the same compound, the Activity (A549 [34]) was 45.71%, the inhibition (HeLa [35]) was “Active” and the CI50 (HeLa [36]) was >1. The Activity (A549 [37]) was “Active”, the Activity (HeLa [38]) was “Dose-dependent effect” and the Activity [39] was “Non-Toxic”. For the same compound, the Activity (HeLa [40]) was 34.21%, the Activity (HeLa [41]) was “inactive” and the Activity [42] was “Toxic”. For the same compound, the Activity (HeLa [43]) was “inactive”, the Activity (A549 [44]) was 35.5% and the Activity (A549 [45]) was 52.07%. The Activity (HeLa [46]) was “inactive”.
